The source of these data is ChEMBL document CHEMBL1949510, “Design and synthesis of 6,6-fused heterocyclic amides as raf kinase inhibitors” (Bioorg Med Chem Lett, 2012).

Data set [1] is described as follows: Apparent permeability from apical to basolateral side in human Caco2 cells. The class given is ADME, cell-based. The note with it: Caco-2. In general terms: Caco-2 cells form a polarised layer with tight junctions and transporters.
Data set [2] concerns the target T1, Serine/threonine-protein kinase B-raf (Homo sapiens, UniProt P15056, V600E). As to the kind of experiment: Inhibition of N-terminus His6-tagged Braf V600E mutant expressed in insect Sf9 cells assessed as Mek phosphorylation after 2 hrs by ELISA. In outline:
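Biochemical assay with the purified BrafV600E kinase domain, not the full-length protein.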
Background: In an ELISA, binding on a coated surface is turned into a signal by an enzyme label.

Data set [3] in a line: Solubility of the compound at pH 7. Conditions: buffer. The class given is physicochemical.
In data set [4] the target is T1, Serine/threonine-protein kinase B-raf. As to the kind of experiment: Inhibition of Braf V600E mutant-mediated Erk phosphorylation in human SK-MEL-28 cells after 4 hrs by Western blot analysis. Type of data set: cell-based. On the technique in general: A western blot detects proteins with antibodies after separation by electrophoresis.
Data set [5] concerns the target Vascular endothelial growth factor receptor 2 (Homo sapiens, UniProt P35968). As to the kind of experiment: Inhibition of KDR. In outline: (§1)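 Selectivity profiling panel of 50 kinases spanning RTKs, STKs, TKs and AGC kinases.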
Data set [6] addresses Tyrosine-protein kinase ABL1 (Homo sapiens, UniProt P00519). As to the kind of experiment: Inhibition of cABL. In outline: as §1
The target of data set [7] is T2, Receptor-type tyrosine-protein kinase FLT3 (Homo sapiens, UniProt P36888).
T2 sequence (P36888 whole entry): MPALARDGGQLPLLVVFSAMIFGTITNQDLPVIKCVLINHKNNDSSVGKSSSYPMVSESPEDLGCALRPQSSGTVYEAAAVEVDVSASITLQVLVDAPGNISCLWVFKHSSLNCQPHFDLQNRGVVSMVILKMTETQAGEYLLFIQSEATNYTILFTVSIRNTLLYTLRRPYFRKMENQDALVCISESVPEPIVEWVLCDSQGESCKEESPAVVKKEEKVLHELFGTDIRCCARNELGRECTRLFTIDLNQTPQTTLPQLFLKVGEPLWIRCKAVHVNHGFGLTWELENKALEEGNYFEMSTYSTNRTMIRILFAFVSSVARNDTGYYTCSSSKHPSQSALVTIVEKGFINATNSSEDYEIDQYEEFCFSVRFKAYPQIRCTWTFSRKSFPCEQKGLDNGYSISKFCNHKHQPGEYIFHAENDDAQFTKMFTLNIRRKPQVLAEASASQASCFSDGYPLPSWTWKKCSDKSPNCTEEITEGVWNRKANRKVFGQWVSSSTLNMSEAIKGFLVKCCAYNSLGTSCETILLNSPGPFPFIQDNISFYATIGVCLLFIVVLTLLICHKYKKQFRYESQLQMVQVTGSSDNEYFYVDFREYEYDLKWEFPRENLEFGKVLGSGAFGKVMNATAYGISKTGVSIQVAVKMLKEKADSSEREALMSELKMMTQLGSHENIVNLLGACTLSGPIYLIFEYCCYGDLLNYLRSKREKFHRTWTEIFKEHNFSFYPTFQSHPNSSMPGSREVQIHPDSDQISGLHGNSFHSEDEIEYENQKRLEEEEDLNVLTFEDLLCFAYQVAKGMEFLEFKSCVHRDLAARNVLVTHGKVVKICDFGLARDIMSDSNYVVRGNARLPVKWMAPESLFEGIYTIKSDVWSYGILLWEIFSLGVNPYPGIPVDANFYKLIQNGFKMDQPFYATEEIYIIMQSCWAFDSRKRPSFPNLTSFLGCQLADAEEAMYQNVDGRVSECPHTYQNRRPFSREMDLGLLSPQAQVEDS
Put plainly: Inhibition of Flt3. In outline:
as §1

Data set [8] concerns the target Macrophage colony-stimulating factor 1 receptor (Homo sapiens, UniProt P07333). Put plainly: Inhibition of CSFR1. In outline:
as §1

Data set [9] has as its system Mus musculus. Put plainly: Volume of distribution in mouse at 20 mg/kg, po administered as single dose. The class given is ADME, organism-based. The arrangement: dose 20 mg/kg, route oral. Conditions: in vivo.
Data set [10] can be described thus: Half life in mouse at 20 mg/kg, po administered as single dose. Type of data set: ADME, organism-based. The arrangement: dose 20 mg/kg, route oral. The note with it: in vivo.
Data set [11] in a line: Clearance in mouse at 20 mg/kg, po administered as single dose. The class given is ADME, organism-based. On the set-up: dose 20 mg/kg, route oral. The note with it: in vivo.
Data set [12] in a line: Oral bioavailability in mouse at 20 mg/kg administered as single dose. Type of data set: ADME, organism-based. Conditions: in vivo.

T1 sequence (P15056 2-766 V600E limits assumed): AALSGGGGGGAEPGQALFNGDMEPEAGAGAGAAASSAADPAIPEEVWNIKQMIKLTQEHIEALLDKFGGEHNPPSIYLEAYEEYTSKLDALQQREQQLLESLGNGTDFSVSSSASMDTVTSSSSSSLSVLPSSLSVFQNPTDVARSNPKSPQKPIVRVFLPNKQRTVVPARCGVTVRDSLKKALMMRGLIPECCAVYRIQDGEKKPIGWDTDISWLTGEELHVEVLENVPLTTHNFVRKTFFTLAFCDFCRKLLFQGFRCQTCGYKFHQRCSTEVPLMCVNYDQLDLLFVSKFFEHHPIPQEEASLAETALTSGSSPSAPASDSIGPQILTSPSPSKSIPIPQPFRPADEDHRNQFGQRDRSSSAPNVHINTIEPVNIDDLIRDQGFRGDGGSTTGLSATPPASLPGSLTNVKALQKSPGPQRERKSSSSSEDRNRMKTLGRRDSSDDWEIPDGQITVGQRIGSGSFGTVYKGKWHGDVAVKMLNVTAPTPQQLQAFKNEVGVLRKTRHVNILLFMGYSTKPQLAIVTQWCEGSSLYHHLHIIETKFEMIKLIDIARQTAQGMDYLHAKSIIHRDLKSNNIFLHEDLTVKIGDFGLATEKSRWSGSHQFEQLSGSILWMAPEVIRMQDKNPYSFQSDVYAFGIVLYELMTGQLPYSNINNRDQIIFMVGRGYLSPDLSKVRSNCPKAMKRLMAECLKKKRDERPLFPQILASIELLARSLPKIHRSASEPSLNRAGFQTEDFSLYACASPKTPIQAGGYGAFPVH
Sequence of Tyrosine-protein kinase ABL1 (P00519 whole entry): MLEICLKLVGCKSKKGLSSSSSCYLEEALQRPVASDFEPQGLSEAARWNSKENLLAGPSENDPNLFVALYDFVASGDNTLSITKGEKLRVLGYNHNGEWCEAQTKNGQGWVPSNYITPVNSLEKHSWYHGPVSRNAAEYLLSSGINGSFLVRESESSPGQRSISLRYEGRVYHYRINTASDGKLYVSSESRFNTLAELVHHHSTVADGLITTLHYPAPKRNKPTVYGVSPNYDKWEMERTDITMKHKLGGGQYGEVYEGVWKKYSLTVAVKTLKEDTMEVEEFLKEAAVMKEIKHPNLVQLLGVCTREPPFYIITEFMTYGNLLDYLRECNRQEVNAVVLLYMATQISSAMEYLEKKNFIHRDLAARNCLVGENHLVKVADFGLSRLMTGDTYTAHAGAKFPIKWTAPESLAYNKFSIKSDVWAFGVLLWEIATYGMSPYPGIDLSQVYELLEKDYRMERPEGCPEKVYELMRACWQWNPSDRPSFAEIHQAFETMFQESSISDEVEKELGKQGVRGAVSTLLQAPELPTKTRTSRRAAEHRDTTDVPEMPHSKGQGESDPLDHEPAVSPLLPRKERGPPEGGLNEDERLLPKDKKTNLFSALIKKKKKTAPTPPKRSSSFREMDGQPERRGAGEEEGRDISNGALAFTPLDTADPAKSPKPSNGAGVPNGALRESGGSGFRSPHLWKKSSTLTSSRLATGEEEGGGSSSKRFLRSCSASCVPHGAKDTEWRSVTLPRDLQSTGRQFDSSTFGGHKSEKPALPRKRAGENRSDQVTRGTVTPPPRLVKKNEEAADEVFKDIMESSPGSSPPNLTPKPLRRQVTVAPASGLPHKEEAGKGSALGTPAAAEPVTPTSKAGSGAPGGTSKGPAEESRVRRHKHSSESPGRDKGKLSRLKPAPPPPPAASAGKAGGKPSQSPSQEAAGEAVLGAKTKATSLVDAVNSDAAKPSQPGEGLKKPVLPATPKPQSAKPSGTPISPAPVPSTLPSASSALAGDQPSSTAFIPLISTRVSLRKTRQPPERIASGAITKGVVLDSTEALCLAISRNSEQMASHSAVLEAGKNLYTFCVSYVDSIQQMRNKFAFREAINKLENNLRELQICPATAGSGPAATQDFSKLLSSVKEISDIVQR
Sequence of Vascular endothelial growth factor receptor 2 (P35968 whole entry): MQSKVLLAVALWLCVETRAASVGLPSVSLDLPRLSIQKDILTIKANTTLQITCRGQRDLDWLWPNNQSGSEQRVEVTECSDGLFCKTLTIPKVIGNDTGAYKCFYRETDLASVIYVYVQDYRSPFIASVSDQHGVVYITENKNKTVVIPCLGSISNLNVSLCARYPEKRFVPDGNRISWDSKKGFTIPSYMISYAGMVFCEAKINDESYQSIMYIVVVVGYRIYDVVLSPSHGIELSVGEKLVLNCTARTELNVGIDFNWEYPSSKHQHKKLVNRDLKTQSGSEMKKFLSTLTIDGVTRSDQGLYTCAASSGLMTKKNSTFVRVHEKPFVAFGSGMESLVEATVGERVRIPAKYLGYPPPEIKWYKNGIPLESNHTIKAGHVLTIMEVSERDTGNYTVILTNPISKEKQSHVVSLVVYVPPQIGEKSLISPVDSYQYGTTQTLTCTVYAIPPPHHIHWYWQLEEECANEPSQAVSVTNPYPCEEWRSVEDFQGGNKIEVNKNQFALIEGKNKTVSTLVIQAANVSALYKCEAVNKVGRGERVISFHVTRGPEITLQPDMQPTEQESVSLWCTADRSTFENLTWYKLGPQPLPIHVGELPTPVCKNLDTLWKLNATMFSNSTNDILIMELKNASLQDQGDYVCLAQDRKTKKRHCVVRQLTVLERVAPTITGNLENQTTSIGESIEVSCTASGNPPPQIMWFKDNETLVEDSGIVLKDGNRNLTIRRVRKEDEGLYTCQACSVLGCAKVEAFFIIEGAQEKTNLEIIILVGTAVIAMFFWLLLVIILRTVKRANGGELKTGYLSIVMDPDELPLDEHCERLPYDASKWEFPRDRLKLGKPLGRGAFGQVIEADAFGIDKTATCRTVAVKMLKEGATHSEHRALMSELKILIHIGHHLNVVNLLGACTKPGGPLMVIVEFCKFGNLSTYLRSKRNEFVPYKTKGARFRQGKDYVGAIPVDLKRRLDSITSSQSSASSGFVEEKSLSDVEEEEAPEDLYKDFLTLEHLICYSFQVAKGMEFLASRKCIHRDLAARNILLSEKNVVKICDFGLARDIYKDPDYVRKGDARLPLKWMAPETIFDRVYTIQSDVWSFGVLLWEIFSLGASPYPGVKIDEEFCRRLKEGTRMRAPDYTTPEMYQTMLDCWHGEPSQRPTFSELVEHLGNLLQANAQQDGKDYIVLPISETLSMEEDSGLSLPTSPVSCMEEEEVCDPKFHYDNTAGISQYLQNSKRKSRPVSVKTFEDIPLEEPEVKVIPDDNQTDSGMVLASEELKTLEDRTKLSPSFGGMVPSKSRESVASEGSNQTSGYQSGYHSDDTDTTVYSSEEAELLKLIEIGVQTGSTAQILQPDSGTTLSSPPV
Sequence of Macrophage colony-stimulating factor 1 receptor (P07333 whole entry): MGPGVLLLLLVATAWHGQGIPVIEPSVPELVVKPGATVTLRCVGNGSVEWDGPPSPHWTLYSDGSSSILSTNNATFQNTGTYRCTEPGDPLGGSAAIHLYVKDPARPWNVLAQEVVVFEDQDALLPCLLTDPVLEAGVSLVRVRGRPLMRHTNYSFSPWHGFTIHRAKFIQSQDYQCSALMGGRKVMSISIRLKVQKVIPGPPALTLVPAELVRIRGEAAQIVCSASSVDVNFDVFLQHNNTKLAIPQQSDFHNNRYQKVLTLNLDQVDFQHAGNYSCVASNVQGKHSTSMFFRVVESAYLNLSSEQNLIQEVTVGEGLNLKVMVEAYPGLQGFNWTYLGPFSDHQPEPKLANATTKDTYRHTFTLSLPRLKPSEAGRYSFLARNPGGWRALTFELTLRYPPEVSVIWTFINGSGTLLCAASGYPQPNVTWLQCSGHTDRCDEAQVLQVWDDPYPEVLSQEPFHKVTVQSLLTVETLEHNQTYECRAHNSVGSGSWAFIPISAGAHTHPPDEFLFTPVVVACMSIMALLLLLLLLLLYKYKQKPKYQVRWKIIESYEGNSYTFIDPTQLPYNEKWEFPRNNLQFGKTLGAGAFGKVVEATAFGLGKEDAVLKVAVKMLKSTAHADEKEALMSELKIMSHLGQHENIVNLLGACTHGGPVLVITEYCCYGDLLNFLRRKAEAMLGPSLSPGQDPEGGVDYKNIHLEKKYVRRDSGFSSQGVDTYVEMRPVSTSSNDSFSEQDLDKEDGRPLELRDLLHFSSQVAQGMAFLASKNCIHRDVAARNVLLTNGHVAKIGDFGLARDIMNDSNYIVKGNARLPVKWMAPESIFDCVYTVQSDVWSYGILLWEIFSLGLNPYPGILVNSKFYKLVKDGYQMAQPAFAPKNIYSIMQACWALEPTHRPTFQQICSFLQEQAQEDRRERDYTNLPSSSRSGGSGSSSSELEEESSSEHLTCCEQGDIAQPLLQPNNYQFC

One may read the Papp A→B as the apparent permeability from the apical to the basolateral side of a cell layer. As a reminder, the IC50 is the concentration at which inhibition is half-maximal. As a reminder, the solubility is the dissolved amount per volume that the medium holds. Low values mean little dissolved substance, high ones much dissolved substance. In general, EC50 refers to the concentration giving half of the maximal effect. A low value points to greater potency. As to `CNC(=O)c1cc(Oc2ccc3nc(Nc4ccccc4)ncc3c2)ccn1`, in data set [1], the Papp A→B was less than 1 ×10⁻⁶ cm/s. The IC50 in [2] is 2.2 µM. For the same molecule, the solubility in data set [3] was less than 1 µM. In data set [4], this molecule showed an EC50 of more than 10 µM.

With `CNC(=O)c1cc(Oc2ccc3nc(Nc4ccccc4Br)ncc3c2)ccn1`, the Papp A→B in [1] was less than 1 ×10⁻⁶ cm/s. For the same molecule, in [2], the half-maximal inhibitory concentration (IC50) was 24 µM. For the same molecule, the solubility in data set [3] was less than 1 µM. Besides, the EC50 in [4] was more than 10 µM.

Consider `CCc1ccccc1Nc1ncc2cc(Oc3ccnc(C(=O)NC)c3)ccc2n1`, for which, in data set [1], the Papp A→B was less than 1 ×10⁻⁶ cm/s. In data set [2], the IC50 is 1.3 µM. Besides, the solubility in [3] is less than 1 µM. The molecule also returned an EC50 in data set [4] of more than 10 µM.

For `CNC(=O)c1cc(Oc2ccc3nc(Nc4ccccc4Oc4ccccc4)ncc3c2)ccn1`, the Papp A→B in data set [1] is less than 1 ×10⁻⁶ cm/s. The IC50 in data set [2] was determined as 5.3 µM. The solubility in [3] was less than 1 µM. This molecule also displayed an EC50 in [4] of more than 10 µM.

Take `CNC(=O)c1cc(Oc2ccc3nc(Nc4cccc(Cl)c4)ncc3c2)ccn1`: the Papp A→B in data set [1] is less than 1 ×10⁻⁶ cm/s. Moreover, the IC50 in [2] is 0.66 µM. In data set [3], the solubility was less than 1 µM. Besides, the EC50 in data set [4] is more than 10 µM.

Consider `CNC(=O)c1cc(Oc2ccc3nc(Nc4cccc(Br)c4)ncc3c2)ccn1`, for which, in data set [1], the Papp A→B is less than 1 ×10⁻⁶ cm/s. In [2], the IC50 was 0.18 µM. In data set [3], this molecule yielded a solubility of less than 1 µM. The molecule also registered an EC50 in data set [4] of more than 10 µM.

Regarding `CNC(=O)c1cc(Oc2ccc3nc(Nc4cccc(C(C)(C)C)c4)ncc3c2)ccn1`, the Papp A→B in data set [1] was less than 1 ×10⁻⁶ cm/s. For the same molecule, the IC50 was less than 1 µM in [5]; 0.045 µM in [2]; less than 1 µM in [6]; less than 1 µM in data set [7]; less than 1 µM in data set [8]. In data set [3], this molecule displayed a solubility of less than 1 µM. The same molecule displayed an EC50 in [4] of more than 10 µM.

On to `CNC(=O)c1cc(Oc2ccc3nc(Nc4cccc(C(F)(F)F)c4)ncc3c2)ccn1`, for which, in data set [1], the Papp A→B was less than 1 ×10⁻⁶ cm/s. Also, in [2], the IC50 was determined as 0.64 µM. The solubility in data set [3] was less than 1 µM. Moreover, in data set [4], the EC50 was more than 10 µM.

`CNC(=O)c1cc(Oc2ccc3nc(Nc4cccc(OC(F)(F)F)c4)ncc3c2)ccn1`: the Papp A→B in data set [1] is less than 1 ×10⁻⁶ cm/s. Moreover, the IC50 in data set [2] is 0.07 µM. Besides, the solubility in [3] was less than 1 µM. Further, the EC50 in data set [4] was more than 10 µM.

What is called half-life is how long it takes for the measured level to halve. Higher therefore signals slow loss. The CL/F is the apparent clearance, not corrected for the fraction that reaches the circulation. Broadly, the bioavailability is the share of a dose that reaches the circulation, judged against a reference dose that is usually intravenous. Lower therefore signals little systemic uptake. Regarding `CNC(=O)c1cc(Oc2ccc3nc(Nc4cccc(C(C)C)c4)ncc3c2)ccn1`, the Papp A→B in data set [1] was less than 1 ×10⁻⁶ cm/s. The molecule further came in with a Vd in [9] of 4.717 L/kg. In addition, in data set [10], the half-life is 7.8 h. Also, the IC50 in [2] was 0.15 µM. The same molecule displayed a solubility in data set [3] of less than 1 µM. Also, the CL/F in [11] was found to be 53.1 mL/min/kg. The molecule also showed an EC50 in data set [4] of more than 10 µM. In data set [12], this molecule displayed a bioavailability of 35%.

On to `CNC(=O)c1cc(Oc2ccc3nc(Nc4ccc(F)cc4)ncc3c2)ccn1`, for which the Papp A→B in data set [1] is less than 1 ×10⁻⁶ cm/s. Also, the IC50 in data set [2] stood at 0.6 µM. The same molecule came in with a solubility in [3] of less than 1 µM. Moreover, the EC50 in data set [4] is more than 10 µM.

In the case of `CNC(=O)c1cc(Oc2ccc3nc(Nc4ccc(Br)cc4)ncc3c2)ccn1`, in [1], the Papp A→B was less than 1 ×10⁻⁶ cm/s. Besides, in data set [2], the IC50 turned out to be 0.31 µM. For the same molecule, the solubility in data set [3] was less than 1 µM. Moreover, the EC50 in data set [4] is more than 10 µM.

For `CNC(=O)c1cc(Oc2ccc3nc(Nc4ccc(C(F)(F)F)cc4)ncc3c2)ccn1`, in data set [1], the Papp A→B is less than 1 ×10⁻⁶ cm/s. The IC50 in data set [2] amounted to 0.067 µM. In data set [3], the solubility was less than 1 µM. In data set [4], this molecule yielded an EC50 of more than 10 µM.

Turning to `CNC(=O)c1cc(Oc2ccc3nc(Nc4ccc(C(C)C)cc4)ncc3c2)ccn1`, the Papp A→B in data set [1] is less than 1 ×10⁻⁶ cm/s. Moreover, the 50% inhibitory concentration (IC50) in data set [2] was determined as 0.001 µM. Also, in data set [3], the solubility was less than 1 µM. The molecule further gave an EC50 in data set [4] of more than 10 µM.

Consider `CNC(=O)c1cc(Oc2ccc3nc(Nc4ccc(OC)cc4)ncc3c2)ccn1`, for which the Papp A→B in data set [1] is less than 1 ×10⁻⁶ cm/s. Moreover, in data set [2], the IC50 turned out to be 0.39 µM. In data set [3], the solubility was less than 1 µM. Further, the EC50 in [4] was more than 10 µM.

Regarding `CNC(=O)c1cc(Oc2ccc3nc(Nc4ccc(OC(F)(F)F)cc4)ncc3c2)ccn1`, in data set [1], the Papp A→B is less than 1 ×10⁻⁶ cm/s. Further, the IC50 in [2] was found to be 0.08 µM. Further, the solubility in data set [3] was less than 1 µM. The molecule further returned an EC50 in data set [4] of more than 10 µM.

Regarding `CNC(=O)c1cc(Oc2ccc3nc(Nc4ccc(Oc5ccccc5)cc4)ncc3c2)ccn1`, in data set [1], the Papp A→B was less than 1 ×10⁻⁶ cm/s. Moreover, the IC50 in data set [2] came to 0.6 µM. In addition, the solubility in data set [3] was less than 1 µM. In data set [4], this molecule returned an EC50 of more than 10 µM.

Turning to `CNC(=O)c1cc(Oc2ccc3nc(Nc4ccc(-c5cccnc5)cc4)ncc3c2)ccn1`, the Papp A→B in data set [1] was less than 1 ×10⁻⁶ cm/s. Moreover, the IC50 in data set [2] is 25 µM. This molecule also returned a solubility in [3] of less than 1 µM. Besides, in data set [4], the EC50 is more than 10 µM.

Turning to `O=C(NCCO)c1cc(Oc2ccc3nc(Nc4ccc(Br)cc4)ncc3c2)ccn1`, in [1], the Papp A→B is less than 1 ×10⁻⁶ cm/s. Further, the IC50 in data set [2] was 8.6 µM. Also, the solubility in [3] was less than 1 µM. For the same molecule, in [4], the EC50 was more than 10 µM.

For `O=C(NCCN1CCCCC1)c1cc(Oc2ccc3nc(Nc4ccc(Br)cc4)ncc3c2)ccn1`, in data set [1], the Papp A→B was less than 1 ×10⁻⁶ cm/s. Also, the IC50 in data set [2] was found to be 1.3 µM. Moreover, in data set [3], the solubility is less than 1 µM. In [4], this molecule had an EC50 of more than 10 µM.

Take `CNC(=O)c1cc(Oc2ccc3nc(Nc4cccc(C(C)(C)C)c4)cnc3c2)ccn1`: the Papp A→B in data set [1] was less than 1 ×10⁻⁶ cm/s. Also, the IC50 in [5] was less than 1 µM; in data set [2], 0.025 µM; in data set [6], less than 1 µM; in data set [7], less than 1 µM; in data set [8], less than 1 µM. In data set [3], this molecule returned a solubility of less than 1 µM. For the same molecule, in data set [4], the EC50 was more than 10 µM.

In the case of `CNC(=O)c1cc(Oc2ccc3nc(Nc4cccc(C(C)(C)C)c4)ccc3c2)ccn1`, the apparent permeability from apical to basolateral (Papp A→B) in data set [1] is less than 1 ×10⁻⁶ cm/s. The IC50 was less than 1 µM in data set [5]; 0.026 µM in data set [2]; less than 1 µM in data set [6]; less than 1 µM in data set [7]; less than 1 µM in [8]. This molecule also displayed a solubility in [3] of less than 1 µM. This molecule returned an EC50 in [4] of more than 10 µM.

For the molecule `CNC(=O)c1cc(Oc2ccc3c(c2)nc(Nc2cccc(C(C)(C)C)c2)n3C)ccn1`, the Papp A→B in data set [1] is less than 1 ×10⁻⁶ cm/s. Moreover, the solubility in [3] is less than 1 µM.
